Assay [1] can be described thus: reducers of endogenous Her2 protein level, primary screen, SKBR3 breast tumor cells, AlphaScreen, ATP viability (AID 461;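 active means Her2 level under about 52% in both replicate screens, with viability over 70% of control, limit read from the data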;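 on Her2 level: lower value means less Her2 protein in the cells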;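 on viability: percent of carrier control wells set as 100% viability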). As to conditions: 18-24 h, measured here: SKBR3 viability, ATP luminescence, at 10 µM. A general note: Bead proximity is the source of the signal in Alpha formats.
Assay [2] concerns the target Receptor tyrosine-protein kinase erbB-2 (Homo sapiens) (UniProt P04626). Described as above. As to conditions: 18-24 h, at 10 µM, stronger effect = lower value.
Assay [3] can be described thus: SK-BR-3 cell growth inhibitors, pilot screen, 24 h, human (AID 572).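 Further: compound exposure lasted between 18 and 24 h rather than exactly 24 h; 100% = carrier-treated control wells.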 As to conditions: SK-BR-3 viability, CellTiter-Glo luminescence, at 10 µM, stronger effect = lower value. (ATP-based viability assays read luminescence as a measure of living cells.)
Assay [4] is described as follows: HUVEC growth inhibition – cell-based, human, primary screen (AID 575;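 active means viability at or below 30% in both replicate assays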;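 further: 100% = median of untreated cell wells with 0.1% DMSO on each plate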). As to conditions: HUVEC proliferation, CellTiter-Glo luminescence, 72 h; at 10 µM; stronger effect = lower value. A digest of the protocol:
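System: primary human umbilical vein endothelial cells; Quantity: 1250 endothelial cells in each well; Buffer or medium: supplemented EBM, 2% fetal bovine serum; Doses: one dose, 10 µM final, 0.1% DMSO; Incubation: 72 h compound incubation; Technique: ATP-based CellTiter-Glo luminescent read; Evaluation: percent of median DMSO-control luminescence; Controls: vehicle and MePR control wells.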

The nature of assay [5]: growth inhibitors of H69AR lung tumor, primary screen, human, duplicate replicates (AID 580;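 active means viability at or under a set limit in both replicates, limit being median viability minus 3 SD, cut at about 48% in these data, passing the limit was not always enough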;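 further: 100% = mean luminescence of untreated wells and 0% = no signal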). Conditions: H69AR lung tumor cells viability, ATP luminescence, 72 h; at 10 µM; stronger effect = lower value.
Assay [6] can be described thus: reversal of MRP1-mediated doxorubicin resistance, pilot screen, H69AR cells, doxorubicin co-treatment (AID 601;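 active means viability loss from added drug above about 55%, and viability with drug at most 40%, in both replicates, limit read from the data, passing the limit was not always enough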). Conditions: CellTiter-Glo, 72 h, at 10 µM; for differential viability (reversal): stronger effect = higher value.
Assay [7] can be described thus: 384-well plate pilot, post-Golgi transport modulator project, inhibition of yeast transport mutant growth (AID 636; in the data active means inhibition above about 31%). As to conditions: absorbance 615 nm, about 18 h, stronger effect = higher value.
The nature of assay [8]: growth suppression of yeast trafficking mutant, preliminary HTS, modulators of trafficking downstream of Golgi apparatus project, 1536-format plate, OD 615 nm (AID 637; in the data active means inhibition above about 30%). Conditions: yeast transport mutant growth, absorbance 615 nm, 18 h; stronger effect = higher value.
The mark [9] stands for this setting: H69AR cells + 2 uM doxorubicin, measured here: viability with 2 uM doxorubicin, stronger effect = lower value.
The mark [10] stands for this setting: H69AR cells, compound alone cytotoxicity.

The values below come from PubChem BioAssay.

The source made the active and inactive calls.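 How the source made its calls, unless noted: active means viability at or below 10% of carrier control in both of two separate runs; inconclusive means viability at or below 10% in only one of the two runs; inactive means the rest.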

As a reminder, the viability is a read-out of living cells in per cent, often relative to untreated cells. What is called inhibition is the drop in the measured response relative to a control, in per cent.

Chain of Receptor tyrosine-protein kinase erbB-2 (Homo sapiens) (P04626 whole entry, looked up): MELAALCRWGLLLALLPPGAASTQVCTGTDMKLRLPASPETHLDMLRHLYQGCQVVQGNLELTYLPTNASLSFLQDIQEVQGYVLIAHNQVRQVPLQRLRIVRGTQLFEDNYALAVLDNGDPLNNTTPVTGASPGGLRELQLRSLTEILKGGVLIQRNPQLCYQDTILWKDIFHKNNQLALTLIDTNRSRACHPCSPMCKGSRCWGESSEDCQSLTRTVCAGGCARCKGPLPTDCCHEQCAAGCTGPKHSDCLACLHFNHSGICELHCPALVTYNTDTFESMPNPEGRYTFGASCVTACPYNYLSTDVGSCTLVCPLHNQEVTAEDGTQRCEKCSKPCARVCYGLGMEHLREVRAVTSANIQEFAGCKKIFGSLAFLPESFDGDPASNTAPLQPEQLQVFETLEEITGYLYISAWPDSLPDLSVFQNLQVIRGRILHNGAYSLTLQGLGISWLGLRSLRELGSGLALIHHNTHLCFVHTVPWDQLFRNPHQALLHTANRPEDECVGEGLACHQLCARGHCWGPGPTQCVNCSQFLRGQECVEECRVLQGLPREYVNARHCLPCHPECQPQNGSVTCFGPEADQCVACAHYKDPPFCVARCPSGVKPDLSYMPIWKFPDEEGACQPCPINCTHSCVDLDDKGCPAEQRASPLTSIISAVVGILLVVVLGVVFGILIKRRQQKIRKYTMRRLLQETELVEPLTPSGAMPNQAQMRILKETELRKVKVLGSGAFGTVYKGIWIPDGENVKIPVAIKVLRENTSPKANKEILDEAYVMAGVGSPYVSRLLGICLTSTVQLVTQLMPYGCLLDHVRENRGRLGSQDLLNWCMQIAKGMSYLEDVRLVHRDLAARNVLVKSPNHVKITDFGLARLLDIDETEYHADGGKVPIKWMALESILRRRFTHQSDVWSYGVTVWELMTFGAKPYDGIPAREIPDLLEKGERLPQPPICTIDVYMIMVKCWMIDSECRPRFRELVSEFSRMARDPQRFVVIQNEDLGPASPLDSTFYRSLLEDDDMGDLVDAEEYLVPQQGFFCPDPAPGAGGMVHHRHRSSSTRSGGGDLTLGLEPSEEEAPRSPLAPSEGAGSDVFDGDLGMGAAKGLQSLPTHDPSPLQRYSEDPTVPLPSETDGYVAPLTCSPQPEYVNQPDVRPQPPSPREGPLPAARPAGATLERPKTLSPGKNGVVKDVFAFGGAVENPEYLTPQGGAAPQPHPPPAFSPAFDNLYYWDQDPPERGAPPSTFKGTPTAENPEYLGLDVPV

On to `COc1cccc(NC(=O)COc2ccccc2C(N)=O)c1`, for which the viability in assay [1] is 93.5%; in assay [3] it was 93.5% (inactive); in assay [4], 83.1% (inactive); in assay [5] it was 105% (inactive); in assay [6] (setting [9]) it was 88.7%; in assay [6] (setting [10]) it was 105%. For the same compound, the Her2 level in assay [2] is 110% (inactive). In assay [6] (H69AR cells + 2 uM doxorubicin), the differential viability (reversal) is 16% (inactive). The inhibition in assay [7] is 0% (inactive); in assay [8], -7.9% (inactive).
Consider `CCOC(=O)c1cc2c(=O)n3cccc(C)c3nc2n(CCc2ccccc2)c1=N`, for which the viability was 82% in assay [1]; 82% (inactive) in assay [3]; 75.9% (inactive) in assay [4]; 77.9% (inactive) in assay [5]; 79.8% in assay [6] (setting [9]); 77.9% in assay [6] (setting [10]). Further, the Her2 level in assay [2] is 72% (inactive). For the same compound, the differential viability (reversal) in assay [6] (H69AR cells + 2 uM doxorubicin) is -1.89% (inactive). The inhibition is -4.8% (inactive) in assay [7] and 5.9% (inactive) in assay [8].
Take `Nc1cc(-c2ccc(Br)cc2)nn1S(=O)(=O)c1ccccc1`: the viability was 90% in assay [1]; 90% (inactive) in assay [3]; 74.2% (inactive) in assay [4]; 88% (inactive) in assay [5]; 87.5% in assay [6] (setting [9]); 88% in assay [6] (setting [10]). The Her2 level in assay [2] is 108% (inactive). In addition, the differential viability (reversal) in assay [6] (H69AR cells + 2 uM doxorubicin) is 0.535% (inactive). Also, the inhibition is 0.26% (inactive) in assay [7] and 3.67% (inactive) in assay [8].
Regarding `O=C(Nc1ccc2c(c1)OCO2)C(c1ccc(Cl)cc1)N1CCN(C(=O)c2ccco2)CC1` (stereo not given), the viability in assay [1] is 71%; in assay [3] it was 71% (inactive); in assay [4], 103% (inactive); in assay [5], 91.4% (inactive); in assay [6] (setting [9]), 84.5%; in assay [6] (setting [10]), 91.4%. The Her2 level in assay [2] was 80.5% (inactive). Also, in assay [6] (H69AR cells + 2 uM doxorubicin), the differential viability (reversal) is 6.85% (inactive). For the same compound, the inhibition in assay [7] was -5.27% (inactive); in assay [8], 2.3% (inactive).
As to `COC(=O)COc1nc(C)c(Br)c(OC)n1`, the viability is 96.5% in assay [1]; 96.5% (inactive) in assay [3]; 105% (inactive) in assay [4]; 116% (inactive) in assay [5]; 90% in assay [6] (setting [9]); 116% in assay [6] (setting [10]). For the same compound, in assay [2], the Her2 level was 99% (inactive). Moreover, the differential viability (reversal) in assay [6] (H69AR cells + 2 uM doxorubicin) was 25.9% (inactive). Also, the inhibition is -3.95% (inactive) in assay [7] and 7.54% (inactive) in assay [8].
As for `CCCCOCCCNC(=O)c1cccs1`, the viability in assay [1] was 103%; in assay [3], 103% (inactive); in assay [4] it was 97.8% (inactive); in assay [5], 104% (inactive); in assay [6] (setting [9]), 92.5%; in assay [6] (setting [10]), 104%. Further, in assay [2], the Her2 level was 102% (inactive). The differential viability (reversal) in assay [6] (H69AR cells + 2 uM doxorubicin) is 11.5% (inactive). The figures for the inhibition in assay [7] and in assay [8] were -2.21% (inactive) and -3.17% (inactive), respectively.
As for `O=c1c2cc(N3CCOCC3)ccc2[nH]c(=S)n1CCCN1CCCC1`, the viability is 89% in assay [1]; 89% (inactive) in assay [3]; 86% (inactive) in assay [4]; 100% (inactive) in assay [5]; 85.4% in assay [6] (setting [9]); 100% in assay [6] (setting [10]). For the same compound, the Her2 level in assay [2] was 78% (inactive). The differential viability (reversal) in assay [6] (H69AR cells + 2 uM doxorubicin) is 14.6% (inactive). Also, the inhibition in assay [7] was -5.41% (inactive); in assay [8] it was 6.89% (inactive).
As for `O=C(CN(CCc1ccccc1)C(=O)CNS(=O)(=O)c1ccccc1)NCC1CCCO1` (stereo not given), the viability in assay [1] is 91%; in assay [3], 91% (inactive); in assay [4] it was 86.9% (inactive); in assay [5] it was 102% (inactive); in assay [6] (setting [9]), 96.2%; in assay [6] (setting [10]), 102%. Further, in assay [2], the Her2 level was 87.5% (inactive). The differential viability (reversal) in assay [6] (H69AR cells + 2 uM doxorubicin) is 5.36% (inactive). The inhibition was -0.81% (inactive) in assay [7] and -2.13% (inactive) in assay [8].
Regarding `CCOC(=O)N1CCN(C(=O)CSc2cc(C)nc3c(-c4ccccc4OC)c(C)nn23)CC1`, the viability in assay [1] is 79.5%; in assay [3], 79.5% (inactive); in assay [4] it was 94% (inactive); in assay [5], 73.3% (inactive); in assay [6] (setting [9]) it was 24.8%; in assay [6] (setting [10]), 73.3%. The Her2 level in assay [2] was 90% (inactive). In assay [6] (H69AR cells + 2 uM doxorubicin), the differential viability (reversal) was 48.5% (inactive). Besides, the figures for the inhibition in assay [7] and in assay [8] were -0.26% (inactive) and -1.43% (inactive), respectively.
On to `Cc1nn(-c2ccccc2)c2c1C(c1c(C)[nH]c(C#N)c1C)C(C#N)=C(N)O2` (stereo not given), for which the viability is 88% in assay [1]; 88% (inactive) in assay [3]; 85.5% (inactive) in assay [4]; 92.7% (inactive) in assay [5]; 106% in assay [6] (setting [9]); 92.7% in assay [6] (setting [10]). Besides, the Her2 level in assay [2] was 86.5% (inactive). Further, in assay [6] (H69AR cells + 2 uM doxorubicin), the differential viability (reversal) was -13.2% (inactive). In addition, the inhibition in assay [7] was -4.13% (inactive); in assay [8], -5.25% (inactive).
For `Cc1cccc(-c2cc3nc4c(c(N5CCOCC5)n3n2)CCCC4)c1`, the viability in assay [1] was 93%; in assay [3] it was 93% (inactive); in assay [4], 71.7% (inactive); in assay [5], 76% (inactive); in assay [6] (setting [9]) it was 78.4%; in assay [6] (setting [10]) it was 76%. Moreover, the Her2 level in assay [2] is 70% (inactive). The differential viability (reversal) in assay [6] (H69AR cells + 2 uM doxorubicin) is -2.37% (inactive). The results for the inhibition in assay [7] and in assay [8] were -6.76% (inactive) and 2.95% (inactive), respectively.
Take `c1ccc(-c2nnc(-c3ccco3)n2-c2ccccc2)cc1`: the viability was 81.5% in assay [1]; 81.5% (inactive) in assay [3]; 87% (inactive) in assay [4]; 88.1% (inactive) in assay [5]; 98.6% in assay [6] (setting [9]); 88.1% in assay [6] (setting [10]). Further, the Her2 level in assay [2] is 78% (inactive). In assay [6] (H69AR cells + 2 uM doxorubicin), the differential viability (reversal) was -10.6% (inactive). Moreover, the inhibition is -6.08% (inactive) in assay [7] and 3.61% (inactive) in assay [8].
For the compound `COC(=O)c1ccc(CSc2nc(-c3ccc(OC)cc3)nc3c2c(=O)n(C)c(=O)n3C)o1`, the viability in assay [1] was 100%; in assay [3], 100% (inactive); in assay [4] it was 85.8% (inactive); in assay [5] it was 77.4% (inactive); in assay [6] (setting [9]) it was 89%; in assay [6] (setting [10]) it was 77.4%. Also, the Her2 level in assay [2] was 74% (inactive). Further, the differential viability (reversal) in assay [6] (H69AR cells + 2 uM doxorubicin) is -11.5% (inactive). Besides, the inhibition in assay [7] was -4.8% (inactive); in assay [8], -3.11% (inactive).
